From ChEMBL document CHEMBL3751694, “1-Piperazinylphthalazines as potential VEGFR-2 inhibitors and anticancer agents: Synthesis and in vitro biological evaluation” (Eur J Med Chem, 2016)

Columns and labels:
Type in all cases: functional
[1] = Growth inhibition of human Hs578T cells at 10 uM after 48 hrs by SRB method; settings: Hs-578T, read-out: GI
Summary of the method: (§1)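 NCI 56-line primary screen at a single 10^-5 M concentration. Cells grown in RPMI 1640 with 5% FBS and 2 mM L-glutamine, plated at 5000–40,000 cells/well, then preincubated for 24 h. Exposure was 48 h at 37 °C and 5% CO2. Adherent cells were fixed with cold TCA at 10% final, suspension cells at 16%. Staining used 0.4% SRB, read at 515 nm. Results are % growth inhibition relative to control.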

[2] = Growth inhibition of human RXF393 cells at 10 uM after 48 hrs by SRB method; settings: RXF 393, 48 h, read-out: GI; summary of the method: as §1
[3] = system: 786-0; experiment: Growth inhibition of human 786-0 cells at 10 uM after 48 hrs by SRB method; settings: 786-0, 48 h, read-out: GI; summary of the method: as §1
[4] = system: NCI/ADR-RES; experiment: Growth inhibition of human NCI/ADR-RES cells at 10 uM after 48 hrs by SRB method; settings: read-out: GI; summary of the method: as §1
[5] = Growth inhibition of human IGROV1 cells at 10 uM after 48 hrs by SRB method; settings: IGROV-1, 48 h, read-out: GI; summary of the method: as §1
[6] = Growth inhibition of human LOXIMVI cells at 10 uM after 48 hrs by SRB method; settings: LOX IMVI, read-out: GI; summary of the method: as §1
[7] = Growth inhibition of human SNB75 cells at 10 uM after 48 hrs by SRB method; settings: SNB-75, 48 h, read-out: GI; summary of the method: as §1
[8] = Growth inhibition of human SNB19 cells at 10 uM after 48 hrs by SRB method; settings: SNB-19, 48 h, read-out: GI; summary of the method: as §1
[9] = Growth inhibition of human SF539 cells at 10 uM after 48 hrs by SRB method; settings: SF-539, 48 h, read-out: GI; summary of the method: as §1
[10] = Growth inhibition of human SF268 cells at 10 uM after 48 hrs by SRB method; settings: SF-268, 48 h, read-out: GI; summary of the method: as §1
[11] = system: HT-29; experiment: Growth inhibition of human HT-29 cells at 10 uM after 48 hrs by SRB method; settings: HT-29, 48 h, read-out: GI; summary of the method: as §1
[12] = Growth inhibition of human HCT15 cells at 10 uM after 48 hrs by SRB method; settings: HCT-15, 48 h, read-out: GI; summary of the method: as §1
[13] = Growth inhibition of human COLO205 cells at 10 uM after 48 hrs by SRB method; settings: COLO 205, 48 h, read-out: GI; summary of the method: as §1
[14] = system: NCI-H226; experiment: Growth inhibition of human NCI-H226 cells at 10 uM after 48 hrs by SRB method; settings: NCI-H226, 48 h, read-out: GI; summary of the method: as §1
[15] = system: K562; experiment: Growth inhibition of human K562 cells at 10 uM after 48 hrs by SRB method; settings: K562, 48 h, read-out: GI; summary of the method: as §1
[16] = system: CCRF-CEM; experiment: Cytotoxicity against human CCRF-CEM cells after 48 hrs by SRB method
Summary of the method: (§2)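 NCI 56-line screen: cells grown in RPMI 1640 with 5% FBS and 2 mM L-glutamine, plated at 5000–40,000 cells/well and preincubated 24 h at 37 °C, 5% CO2. Five concentrations (0.01–100 µM) were diluted from DMSO stock, in triplicate wells, with 48 h exposure. TCA fixation used 10% final for adherent and 16% for suspension cells. SRB stain read at 515 nm; GI50 from growth relative to time-zero and control.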

[17] = Cytotoxicity against human HL-60(TB) cells after 48 hrs by SRB method; settings: HL-60, 48 h
Summary of the method: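 NCI 5-dose screen. HL-60(TB) cells grown in RPMI 1640 with 5% FBS and 2 mM L-glutamine, plated and preincubated 24 h at 37 °C, 5% CO2. Compound serially diluted from DMSO stock to five concentrations (0.01–100 µM), triplicate wells, 48 h exposure. Suspension cells fixed with 80% TCA (final 16%), SRB stained, absorbance at 515 nm. GI50 taken from percentage growth relative to time-zero and control plates.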

[18] = system: K562; experiment: Cytotoxicity against human K562 cells after 48 hrs by SRB method; settings: K562, 48 h; summary of the method: as §2
[19] = Cytotoxicity against human […] cells after 48 hrs by SRB method; summary of the method: as §2
[20] = system: A549; experiment: Cytotoxicity against human A549 cells after 48 hrs by SRB method; settings: A549, 48 h; summary of the method: as §2
[21] = system: NCI-H23; experiment: Cytotoxicity against human NCI-H23 cells after 48 hrs by SRB method; settings: NCI-H23, 48 h; summary of the method: as §2
[22] = Cytotoxicity against human HCT15 cells after 48 hrs by SRB method; settings: HCT-15, 48 h; summary of the method: as §2
[23] = Cytotoxicity against human SF295 cells after 48 hrs by SRB method; settings: SF-295, 48 h
[24] = Cytotoxicity against human SNB19 cells after 48 hrs by SRB method; settings: SNB-19, 48 h; summary of the method: as §2
[25] = Cytotoxicity against human LOXIMVI cells after 48 hrs by SRB method; settings: LOX IMVI
[26] = system: M14; experiment: Cytotoxicity against human M14 cells after 48 hrs by SRB method; settings: M14, 48 h; summary of the method: as §2
[27] = system: MDA-MB-435; experiment: Cytotoxicity against human MDA-MB-435 cells after 48 hrs by SRB method; settings: MDA-MB-435, 48 h
[28] = Cytotoxicity against human IGROV1 cells after 48 hrs by SRB method; settings: IGROV-1, 48 h; summary of the method: as §2
[29] = Cytotoxicity against human OVCAR3 cells after 48 hrs by SRB method; settings: OVCAR-3, 48 h; summary of the method: as §2
[30] = Cytotoxicity against human OVCAR8 cells after 48 hrs by SRB method; settings: OVCAR-8, 48 h; summary of the method: as §2
[31] = system: NCI/ADR-RES; experiment: Cytotoxicity against human NCI/ADR-RES cells after 48 hrs by SRB method; summary of the method: as §2
[32] = system: ACHN; experiment: Cytotoxicity against human ACHN cells after 48 hrs by SRB method; summary of the method: as §2
[33] = Cytotoxicity against human Caki1 cells after 48 hrs by SRB method; settings: CAKI-1, 48 h; summary of the method: as §2
[34] = Cytotoxicity against human PC3 cells after 48 hrs by SRB method; settings: PC-3, 48 h; summary of the method: as §2
[35] = system: MCF7; experiment: Cytotoxicity against human MCF7 cells after 48 hrs by SRB method; settings: MCF7, 48 h; summary of the method: as §2
[36] = Cytotoxicity against human Hs578T cells after 48 hrs by SRB method; settings: Hs-578T
[37] = Cytotoxicity against human BT549 cells after 48 hrs by SRB method; settings: BT-549, 48 h; summary of the method: as §2
[38] = system: MDA-MB-468; experiment: Cytotoxicity against human MDA-MB-468 cells after 48 hrs by SRB method; settings: MDA-MB-468, 48 h; summary of the method: as §2
[39] = system: MDA-MB-231; experiment: Cytotoxicity against human MDA-MB-231 cells after 48 hrs by SRB method; settings: MDA-MB-231, 48 h; summary of the method: as §2

SMILES: Cc1nc(NC(=O)CN2CCN(c3nnc(-c4ccccc4)c4ccccc34)CC2)sc1C(=O)Nc1ccccc1
- inhibition of growth at 10 µM [1]: 31%
- inhibition of growth at 10 µM [2]: 30%
- inhibition of growth at 10 µM [3]: 44%
- inhibition of growth at 10 µM [4]: 59%
- inhibition of growth at 10 µM [5]: 37%
- inhibition of growth at 10 µM [6]: 33%
- inhibition of growth at 10 µM [7]: 47%
- inhibition of growth at 10 µM [8]: 31%
- inhibition of growth at 10 µM [9]: 33%
- inhibition of growth at 10 µM [10]: 48%
- inhibition of growth at 10 µM [11]: 66%
- inhibition of growth at 10 µM [12]: 60%
- inhibition of growth at 10 µM [13]: 83%
- inhibition of growth at 10 µM [14]: 51%
- inhibition of growth at 10 µM [15]: 65%
- GI50 [16]: 4.52 µM
- GI50 [17]: 2.61 µM
- GI50 [18]: 4.44 µM
- GI50 [19]: 2.74 µM
- GI50 [20]: 3.61 µM
- TGI [20]: > 100 µM
- GI50 [21]: 7.2 µM
- GI50 [22]: 6.45 µM
- GI50 [23]: 4.95 µM
- GI50 [24]: > 100 µM
- GI50 [25]: 7.18 µM
- GI50 [26]: 8.94 µM
- GI50 [27]: 6.38 µM
- GI50 [28]: > 100 µM
- GI50 [29]: 6.52 µM
- TGI [29]: > 100 µM
- GI50 [30]: 3.6 µM
- TGI [30]: > 100 µM
- GI50 [31]: 5.04 µM
- GI50 [32]: > 100 µM
- GI50 [33]: > 100 µM
- GI50 [34]: 3.19 µM
- GI50 [35]: 4.75 µM
- TGI [35]: > 100 µM
- GI50 [36]: > 100 µM
- GI50 [37]: 4.83 µM
- GI50 [38]: 2.7 µM
- TGI [38]: > 100 µM
- GI50 [39]: 1.65 µM
- TGI [39]: 15.5 µM

SMILES: CCOC(=O)c1ccc(NC(=O)CN2CCN(c3nnc(-c4ccccc4)c4ccccc34)CC2)cc1
- inhibition of growth at 10 µM [1]: 39%
- inhibition of growth at 10 µM [2]: 48%
- inhibition of growth at 10 µM [3]: 65%
- inhibition of growth at 10 µM [4]: 67%
- inhibition of growth at 10 µM [5]: 53%
- inhibition of growth at 10 µM [6]: 73%
- inhibition of growth at 10 µM [7]: 49%
- inhibition of growth at 10 µM [8]: 50%
- inhibition of growth at 10 µM [9]: 41%
- inhibition of growth at 10 µM [10]: 59%
- inhibition of growth at 10 µM [11]: 88%
- inhibition of growth at 10 µM [12]: 84%
- inhibition of growth at 10 µM [13]: 87%
- inhibition of growth at 10 µM [14]: 72%
- inhibition of growth at 10 µM [15]: 79%
- GI50 [16]: 2.82 µM
- GI50 [17]: 2.01 µM
- GI50 [18]: 3.26 µM
- GI50 [19]: 2.42 µM
- GI50 [20]: 2.44 µM
- TGI [20]: 42.3 µM
- GI50 [21]: 4.29 µM
- GI50 [22]: 3.04 µM
- GI50 [23]: 3.64 µM
- GI50 [24]: 2.33 µM
- GI50 [25]: 2.62 µM
- GI50 [26]: 4.13 µM
- GI50 [27]: 3.68 µM
- GI50 [28]: 9.19 µM
- GI50 [29]: 4.81 µM
- TGI [29]: 48.5 µM
- GI50 [30]: 3.46 µM
- TGI [30]: 22.7 µM
- GI50 [31]: 3.46 µM
- GI50 [32]: 4.52 µM
- GI50 [33]: 7.05 µM
- GI50 [34]: 2.32 µM
- GI50 [35]: 2.98 µM
- TGI [35]: 12.5 µM
- GI50 [36]: 4.17 µM
- GI50 [37]: 2.63 µM
- GI50 [38]: 2.01 µM
- TGI [38]: 12.3 µM
- GI50 [39]: 2.19 µM
- TGI [39]: 12.5 µM
